Calls of active or inactive are those of the source. No cut-off for these calls is given here.
Tests used:
RAW264.7 [1] = assay: Antiinflammatory activity in mouse RAW264.7 cells assessed as inhibition of LPS-induced nitric oxide production at 10 uM preincubated for 1 hr followed by LPS stimulation and measured after 24 hrs by Griess reagent-based assay relative to control; assay type: functional; conditions: time 25 hrs
In short: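 RAW264.7 cells (7 × 10^4/well, used 24 h after seeding) in DMEM with 10% heat-inactivated FBS, 37 °C, 5% CO2. Pretreated 1 h with compound (10 µM screen; 0.625–10 µM dose series), then LPS 0.5 µg/mL for 24 h. Supernatant mixed 1:1 with Griess reagent, 15 min at room temperature, absorbance read at […].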

RAW264.7 [2] = assay: Anti-inflammatory activity in mouse RAW264.7 cells assessed as inhibition of LPS-induced COX-2 protein expression preincubated for 1 hr followed by LPS stimulation and measured after 24 hrs by Western blot analysis; assay type: functional, cell-based; conditions: dose 0.5-2 µM, time 25.0 hrs
In short: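 Cells pretreated 1 h with 0.5, 1, 2 µM, then LPS 0.5 µg/mL for 24 h. iNOS, COX-2 and β-actin detected by Western blot (RIPA lysis, PVDF, primary 16 h at 4 °C, HRP secondary, ECL). Blots representative of three separate experiments.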

RAW264.7 [3] = assay: Activation of Nrf2/HO-1 signalling pathway in mouse RAW264.7 cells assessed as increase in HO-1 protein expression at 0.5 to 2 uM preincubated for 1 hr followed by LPS stimulation and measured after 24 hrs by Western blotting analysis; assay type: cell-based; conditions: filed as activator, dose 0.5-2 µM, time 25.0 hrs
In short: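 RAW264.7 cells (2 × 10^6/well, grown 24 h) pretreated 1 h with 0.5, 1, 2 µM, then LPS 0.5 µg/mL for 24 h. Lysed in RIPA with PMSF and phosphatase inhibitors, SDS-PAGE, PVDF transfer. Primary antibodies (anti-Nrf2 or anti-HO-1) 16 h at 4 °C, HRP secondary 1:5000 1 h at room temperature, ECL detection. β-actin used for normalization.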

RAW264.7 [4] = assay: Activation of Nrf2/HO-1 signalling pathway in mouse RAW264.7 cells assessed as increase in Nrf2 nuclear translocation at 0.5 to 2 uM preincubated for 1 hr followed by LPS stimulation and measured after 6 hrs by DAPI staining based fluorescence microscopic analysis; assay type: cell-based; conditions: filed as activator, dose 0.5-2 µM, time 7.0 hrs
In short: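 Cells grown on glass coverslips, treated 1 h, then LPS 0.5 µg/mL for 6 h. Fixed in 4% paraformaldehyde 20 min at room temperature, blocked 1 h in TBS with 0.1% Triton X-100 and 5% BSA. Stained with anti-Nrf2 and FITC anti-rabbit IgG, nuclei with DAPI. Imaged by inverted fluorescence microscope.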

RAW264.7 [5] = assay: Inhibition of MAPK signalling activation in mouse RAW264.7 cells assessed as reduction in LPS-induced ERK phosphorylation at 0.5 to 2 uM preincubated for 1 hr followed by LPS stimulation by Western blotting analysis; assay type: cell-based; conditions: dose 0.5-2 µM, TDE = time-dependent effect
In short: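 Pretreatment 1 h with 0.5–2 µM, then LPS 0.5 µg/mL for 30 min. p-IκB, IκB, p-p65, p65, ERK, JNK, p38 and their phosphorylated forms, plus β-actin, detected by Western blot (RIPA lysis, SDS-PAGE, PVDF, primary 16 h at 4 °C, HRP secondary 1:5000, ECL).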

Rattus norvegicus = assay: Antiarthritic activity in Sprague-Dawley rat model of CFA-induced arthritis assessed as reduction in paw swelling at 20 to 40 mg/kg, […] and measured every 3 days; assay type: functional, organism-based; conditions: dose 20-40 mg/kg

Question: With `COc1cc(OC)c2c(c1)C(C(O)c1ccc(OCc3ccc(F)cc3)cc1)OC2=O` (stereo unspecified) as the molecule, how does the inhibition at 10 µM (RAW264.7 [1]) read?
Answer: 95.2%

Question: And the inhibition (RAW264.7 [2])?
Answer: Dose-dependent effect

Question: What about the Activity (RAW264.7 [3]) of the same molecule?
Answer: Active

Question: What about the Activity (RAW264.7 [4]) of the same molecule?
Answer: Active

Question: And the inhibition (RAW264.7 [5])?
Answer: Tde

Question: What about the Activity (Rattus norvegicus) of the same molecule?
Answer: Active

Source: ChEMBL document CHEMBL4765431, “Novel phthalide derivatives: Synthesis and anti-inflammatory activity in vitro and in vivo” (Eur J Med Chem, 2020)
